Most compounds without a hit are left out; they make up all but 3.3% or so of the library.
PRMT1 inh: PRMT1 (human) inhibition, primary screen | Q99873 | recombinant PRMT1, activity-based probe fluorescence polarization | inhibition, % at 2.79 µM | 370,000 tested, 1.3% active | AID 652257;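 active = inhibition above about 21% made by adding two undisclosed values, limit read from the data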
mABHD4 FP: inhibits mouse alpha/beta hydrolase domain 4. Q8VD66. purified mABHD4, FP-Rh probe fluorescence polarization. inhibition, % at 8.92 µM. 370,000 tested, 0.54% active;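 active = inhibition exceeding the mean over every tested compound plus 3 SD, cut at about 30% in these data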
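Material: mouse ABHD4 enzyme, wild type; Benchmarks: S159A mutant high control, sample median low control; Buffer or medium: HEPES pH 7.0, NaCl, Pluronic buffer; Signal: fluorescence polarization; Read-out: percent inhibition of probe binding, normalized to plate controls; Timing: pre-incubation 45 min, probe exposure 60 min, at 25 °C; Dosing: 8.92 µM, single dose.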
TCR-CD3 inh: blocks the human TCR-CD3 interaction; TAMRA-labeled TCR probe fluorescence, biochemical; inhibition, % at 9.4 µM; 360,000 tested, 0.37% active; in the data active = inhibition above about 19%;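 also: recombinant mutant TCR 2C K166C tagged with TAMRA read by polarization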
SIAE inh: blocks human sialic acid acetylesterase; inhibition, % at 9.66 µM; SIAE FP-Rh probe binding, fluorescence polarization; AID 1053197; Q9HAT2; 370,000 tested, 0.69% active;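 active = inhibition above a cutoff: mean of compounds within the control limits plus 3 SD of those, cut at about 17% in these data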
Target sequence (Q9HAT2 whole entry, looked up): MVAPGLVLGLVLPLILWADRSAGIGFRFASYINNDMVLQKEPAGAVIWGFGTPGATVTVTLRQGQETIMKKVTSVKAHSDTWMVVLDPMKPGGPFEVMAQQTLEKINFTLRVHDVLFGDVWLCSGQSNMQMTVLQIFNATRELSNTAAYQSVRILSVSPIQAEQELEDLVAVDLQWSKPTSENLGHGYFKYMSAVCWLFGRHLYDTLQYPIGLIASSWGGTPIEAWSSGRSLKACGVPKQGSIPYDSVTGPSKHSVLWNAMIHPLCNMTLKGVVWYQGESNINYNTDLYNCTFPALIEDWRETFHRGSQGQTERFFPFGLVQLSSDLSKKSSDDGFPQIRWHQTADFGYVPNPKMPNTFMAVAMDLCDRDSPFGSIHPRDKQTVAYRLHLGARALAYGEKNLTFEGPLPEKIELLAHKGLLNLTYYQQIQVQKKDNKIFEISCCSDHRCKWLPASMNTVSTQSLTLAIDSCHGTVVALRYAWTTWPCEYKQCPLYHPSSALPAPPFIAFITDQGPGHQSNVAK
rCAG binder: r(CAG) repeat RNA binding; AID 651821; TO-PRO-1 dye displacement fluorescence; inhibition, % at 3 µM; 370,000 tested, 1.3% active;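 active = inhibition above the plate cutoff, the mean of all test compounds on that plate plus 3 SD, cut at about 35% in these data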;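 also: higher means more dye released from RNA so lower well fluorescence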
rCAG bind conf: r(CAG) RNA repeat binding, confirmation; shares compounds with rCAG binder; AID 652065; TO-PRO-1 dye displacement fluorescence; inhibition, % at 3 µM; 4,300 tested, 70% active;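 active = inhibition above a per-plate cutoff, the mean inhibition of sample wells plus 3 SD, cut at about 35% in these data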;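 also: loss of TO-PRO-1 fluorescence as compound displaces dye from 1x1 AA loop RNA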
dCAG dye counter: counter-screen for rCAG RNA binders: DNA CAG dye complex inhibitors. shares compounds with rCAG binder. d(CAG) DNA oligo TO-PRO-1 dye displacement, fluorescence. inhibition, % at 3 µM. 4,300 tested, 94% active. AID 652068;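 active = inhibition above its plate's cutoff, the mean test-well inhibition plus 3 SD, cut at about 4.8% in these data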;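 also: hits displace the dye from DNA and so lower well fluorescence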
Hits are given with their value; – = inactive; · = not tested or not shown.

SMILES | PRMT1 inh | mABHD4 FP | TCR-CD3 inh | SIAE inh | rCAG binder | rCAG bind conf | dCAG dye counter
O=C(COc1ccccc1Cl)Nc1cc(NC(=O)COc2ccccc2Cl)cc(C(=O)O)c1 | – | – | – | – | – | · | ·
COc1ccc(C(=O)Nc2ccccc2C(=O)O)cc1Cl | – | – | – | – | – | · | ·
Cc1noc(NS(=O)(=O)c2ccc(NC(=O)COc3ccc(C#N)cc3)cc2)c1C | – | – | – | – | – | · | ·
Cc1ccc(-c2csc(NC(=O)/C=C/c3ccco3)c2C(=O)O)cc1 | – | – | – | – | 58 | 36 | 9.6
Fc1cccc(Cc2c(-c3cccc(Br)c3)nc3ccc(Cl)cn23)c1 | – | – | – | – | 46.1 | – | 5.9
CCOc1cc(/C=C2\SC(=N)N(c3nccs3)C2=O)ccc1OCCN1CCOCC1 | – | – | – | – | 38.5 | 36.6 | 10.8
O=C1CC(=O)N(Cc2ccco2)C(=O)N1 | 22 | – | – | – | 35 | 36 | 13
CN(C)S(=O)(=O)c1cccc(C(=O)Nc2cc3c(cc2C(=O)O)OCCCO3)c1 | – | – | – | – | 39 | – | 5.2
Cc1ccccc1NC(=O)c1ccc(C)c(S(=O)(=O)Nc2cccnc2)c1 | – | – | – | – | – | · | ·
CN(C)S(=O)(=O)c1ccc(C(=O)Nc2cc3c(cc2C(=O)O)OCCCO3)cc1 | – | – | – | – | 59 | – | 5.1
Cc1cc2c(cc1S(=O)(=O)N1CC(C)CC(C)C1)OCC(=O)N2 (stereo unspecified) | – | – | – | – | – | · | ·
CCOC(=O)CSc1nc2c(sc(=S)n2-c2ccc(OCC)cc2)c(=O)[nH]1 | – | – | – | – | 43.2 | 38.8 | 10.2
COC(=O)N/N=C/c1cn(CCOc2cccc(OC)c2)c2ccccc12 | – | – | – | – | – | · | ·
CCCn1nc(C(=O)Nc2ccc(S(=O)(=O)Nc3nccs3)cc2)c2ccccc2c1=O | – | – | – | – | 65.0 | 56.1 | 23.4
CC[C@H]1OC(=O)[C@H](C)[C@@H](O[C@H]2C[C@@](C)(OC)[C@@H](O)[C@H](C)O2)C(C)[C@@H](O[C@@H]2O[C@H](C)C[C@H](N(C)C)[C@H]2O)[C@](C)(O)C[C@@H](C)CN(C)[C@H](C)[C@@H](O)[C@]1(C)O (stereo partly specified) | – | – | · | – | – | · | ·
COCc1cc(C)n(CC(=O)N/N=C/c2ccc(-c3ccc(Cl)c(C(=O)O)c3)o2)c(=O)c1C#N | – | – | – | – | 37.8 | 40.7 | 13.8
Cc1nccc(-c2cccc(NC(=O)Nc3ccc(Cl)cc3)c2)n1 | – | – | – | – | – | · | ·
N=C1/C(=C\c2ccc(-c3cc(Cl)cc(Cl)c3)o2)C(=O)N=C2SC=C(c3ccccc3)N12 | – | – | – | – | 37 | 38 | 22
COc1ccc(NS(=O)(=O)c2ccc(NN=Cc3ccc(C(=O)O)cc3)c([N+](=O)[O-])c2)cc1 | – | – | – | – | – | · | ·
CC(COc1ccc(CC#N)cc1)CN1CCC(C(O)(c2ccccc2)c2ccccc2)CC1 (stereo unspecified) | – | – | · | – | – | · | ·
O=C(c1cscn1)N1CCC(Oc2cccnc2)CC1 | – | – | · | – | – | · | ·
CCOC(=O)C1=C(C)Nc2ccccc2N/C1=N\S(=O)(=O)c1ccc(Cl)cc1 | – | – | – | – | 35.2 | – | 4.9
CCOC(=O)c1c(NC(=O)/C=C/C(=O)O)sc(C)c1-c1ccc(C)c(C)c1 | – | – | – | – | 52.8 | 52.6 | 16.7
Cc1cc(N2CCOc3ccccc32)nc2ccccc12 | – | – | · | – | · | · | ·
Cc1ccccc1-c1cc(C(=O)Nc2sc(C(=O)OC(C)C)c(C)c2C#N)c2ccccc2n1 | – | – | – | – | 47 | 62 | 28
CCn1c2ccccc2c2cc(NC(=O)CSc3nccc(=O)[nH]3)ccc21 | – | – | – | – | 44.5 | 40.3 | 15.9
CCOC(=O)CCCNC(=O)O[C@@H]1CC[C@@]23CCCN2C(=O)CCC[C@H]3C1 | – | – | · | – | · | · | ·
CCC(C)c1ccc(OCC(=O)Nc2cccc(C(=O)Nc3ccc(C(=O)O)cc3)c2)cc1 (stereo unspecified) | – | – | – | – | 75 | 75 | 39
Cc1ccc(S(=O)(=O)N2[C@@H](c3ccc(Cl)cc3)C(C(=O)O)=CC[C@H]2c2ccc(Cl)c(Cl)c2)cc1 | – | – | – | – | 86 | 86 | 59
